Source: publication PMC8173612 (ACS Omega, 2021)
Values after ≈ are worked out from the molar mass of the structure shown. Read-outs that look alike come from different tables or passages of the source.

Experiments:
[1] = in deionized water, cyclohexane, petroleum ether, and hexane; cited from earlier work
[2] = Solubility screening of selected solvents; assay type: physicochemical
In short: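 Solvent screen in 2-propanol, tetrahydrofuran, cyclohexane and toluene. Solubility of each test compound was determined in each neat solvent at room temperature and at 0 °C. Values are reported in mg/mL.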

[3] = solvent cyclohexane, RT (25-30 °C)
[4] = tetrahydrofuran, 0 °C, organic solvent or mixture, thermodynamic from solid
[5] = tetrahydrofuran, organic solvent or mixture, thermodynamic from solid
[6] = toluene, 0 °C, organic solvent or mixture, thermodynamic from solid
[7] = toluene, organic solvent or mixture, thermodynamic from solid
[8] = solvent 2-propanol, RT (25-30 °C)

| SMILES | solubility [1] | solubility ([2]; 2-propanol, 0 °C, organic solvent or mixture, thermodynamic from solid) [mg/mL] | solubility ([2]; 2-propanol, organic solvent or mixture, thermodynamic from solid) [mg/mL] | solubility ([2]; solvent cyclohexane, 0 °C) | solubility [2, 3] | solubility [2, 4] [mg/mL] | solubility [2, 5] [mg/mL] | solubility [2, 6] [mg/mL] | solubility [2, 7] [mg/mL] | solubility ([2]; solvent 2-propanol, 0 °C) | solubility [2, 8] | solubility ([2]; solvent tetrahydrofuran, 0 °C) [mg/mL] | solubility ([2]; solvent tetrahydrofuran, RT (25-30 °C)) [mg/mL] | solubility ([2]; solvent toluene, RT (25-30 °C)) [mg/mL] |
| --- | --- | --- | --- | --- | --- | --- | --- | --- | --- | --- | --- | --- | --- | --- |
| O=P(c1ccccc1)(c1ccccc1)c1ccccc1 [TPPO, Triphenylphosphine oxide] | almost insoluble | 25.4 (≈ 91.3 mM) | 46.5 (≈ 167 mM) | insoluble | insoluble | 105 (≈ 377 mM) | 170 (≈ 610 mM) | 42.9 (≈ 154 mM) | 44.3 (≈ 159 mM) | – | – | – | – | – |
| CC(C)OC(=O)NNC(=O)OC(C)C.O=P(c1ccccc1)(c1ccccc1)c1ccccc1 [TPPO-H2DIAD, triphenylphosphine oxide-1,2-isopropylhydrazine dicarboxylate] | – | – | – | insoluble | insoluble | – | – | – | – | 13.3 mg/mL | 60.4 mg/mL | 61.0 | 157.5 | 23.2 |
| CC(C)(C)OC(=O)N1C[C@@H](F)C[C@H]1CON1C(=O)c2ccccc2C1=O [compound-6, tert-Butyl (2S,4S)-2-{[(1,3-Dioxo-1,3-dihydro-2H-isoindol-2-yl)oxy]methyl}-4-fluoro-pyrrolidine-1-carboxylate] | – | – | – | insoluble | insoluble | 101 (≈ 277 mM) | 124 (≈ 342 mM) | 42.1 (≈ 116 mM) | 46.7 (≈ 128 mM) | insoluble | insoluble | – | – | – |
